Activity calls are given as the source filed them. No cut-off for these calls is given here.
Assays:
MV4-11 [1] = assay: Cytotoxicity against human MV4-11 cells assessed as reduction in cell viability incubated for 24 hrs by celltiter-glo assay; type: functional, cell-based; conditions: MV4-11, 24 h
Method in brief: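 MV4;11 cells (WT or CASP1−/−), grown in RPMI 1640 with 10% FBS at 37 °C, 5% CO2, plated 2000 cells/well, dosed by pintool across 100 μM to 15.2 nM in three-fold steps for 24 h. Viability by CellTiter-Glo luminescence after 2 min shaking and 10 min at 25 °C. IC50 as mean ± SEM of three biological replicates.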

MV4-11 [2] = assay: Induction of cell death in CASP1 knockout human MV4-11 cells assessed as increase in PI uptake at 6.25 uM incubated for 6 hrs by PI staining based fluorescence analysis; type: functional
Method in brief: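 PI flux assay. 2 × 10^4 MV4;11 (WT, CARD8−/− or CASP1−/−) or OCI-AML2 cells in RPMI were given compound at 6.25 μM plus PI at 10 μM final. Fluorescence (Ex/Em 535/617 nm) was read every 5 min at 37 °C for 6 h, baseline-corrected to DMSO and normalized to the maximum response. n = 3.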

OCI-AML2 [3] = assay: Induction of cell death in CARD8 knockout human OCI-AML2 cells assessed as reduction in cell viability incubated for 24 hrs by celltiter-glo assay; type: functional, cell-based
Method in brief: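 OCI-AML2 cells, WT or CARD8−/−, were grown in RPMI 1640 with 10% FBS and plated at 2000 cells/well. Compound was added over a range of concentrations for 24 h, and viability was then read by CellTiter-Glo luminescence. Means ± SEM, n = 3.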

OCI-AML2 [4] = assay: Induction of pyroptosis in CARD8 knockout human OCI-AML2 cells assessed as LDH release at 20 uM incubated for 24 hrs; type: functional, cell-based
Method in brief: (§1)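 Cells (MV4;11, OCI-AML2 or THP-1; WT or the knockout named) plated at 5 × 10^5 cells/well and exposed to 20 μM compound for 24 h. LDH in the supernatant was measured relative to a Triton X-100 lysis control. For immunoblots, cells were washed in PBS, sonicated, protein-normalized, run on SDS-PAGE and probed for GSDMD cleavage. n = 3.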

THP-1 [5] = assay: Induction of pyroptosis in human THP-1 cells assessed as LDH release at 20 uM incubated for 24 hrs; type: functional, cell-based; method in brief: as §1
MV4-11 [6] = assay: Induction of pyroptosis in CARD8 knockout human MV4-11 cells assessed as GSDMD cleavage at 20 uM incubated for 24 hrs by immunoblot analysis; type: functional, cell-based; method in brief: as §1
OCI-AML2 [7] = assay: Induction of pyroptosis in human OCI-AML2 cells assessed as GSDMD cleavage at 20 uM incubated for 24 hrs by immunoblot analysis; type: functional, cell-based; method in brief: as §1
OCI-AML2 [8] = assay: Induction of pyroptosis in CARD8 knockout human OCI-AML2 cells assessed as GSDMD cleavage at 20 uM incubated for 24 hrs by immunoblot analysis; type: functional, cell-based; method in brief: as §1
THP-1 [9] = assay: Induction of pyroptosis in human THP-1 cells assessed as GSDMD cleavage at 20 uM incubated for 24 hrs by immunoblot analysis; type: functional, cell-based; method in brief: as §1
T-cell = assay: Induction of pyroptosis in human T cells expressing CARD8 assessed as GSDMD cleavage at 20 uM incubated for 24 hrs by immunoblot analysis; type: functional, cell-based
Method in brief: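 Resting human primary T cells (>90% purity) were thawed and cultured in RPMI-1640 with 10% FBS and 30 U/mL IL-2. They were exposed to 20 μM compound for 24 h, lysed, and immunoblotted for GSDMD cleavage.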

THP-1 [10] = assay: Induction of pyroptosis in PEPD knockout human THP-1 cells assessed as LDH release at 20 uM incubated for 24 hrs; type: functional, cell-based; method in brief: as §1
THP-1 [11] = assay: Induction of pyroptosis in DPP8/9 knockout human THP-1 cells assessed as GSDMD clevage at 20 uM incubated for 24 hrs by immunoblot analysis; type: functional, cell-based; method in brief: as §1
HEK-293T = assay: Induction of pyroptosis in human HEK293T cells expressing CASP1 and GSDMD cotransfected with dTAG-CARD8ZUC and CARD8 FIIND S297A assessed as destabilization of DPP9-CARD8 ternary complex by measuring LDH release at 20 uM incubated for 6 hrs in presence of dTAG13; type: functional, cell-based
THP-1 [12] = assay: Induction of pyroptosis in CARD8 knockout human THP-1 cells harboring dox-inducible […] E274R mutant assessed as cell death by measuring LDH release at 20 uM pretreated with doxycycline for 16 hrs followed by compound addition and measured after 6 hrs; type: functional, cell-based
Method in brief: (§2)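 CARD8−/− THP-1 cells carrying a doxycycline-inducible CARD8 E274R mutant were exposed or not to DOX at 100 ng/mL for 16 h. Compound was then added at 20 μM for 6 h, followed by LDH release and immunoblot analysis.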

THP-1 [13] = assay: Induction of pyroptosis in CARD8 knockout human THP-1 cells harboring dox-inducible […] E274R mutant assessed as GSDMD cleavage at 20 uM pretreated with doxycycline for 16 hrs followed by compound addition and measured after 6 hrs by immunoblot analysis; type: functional, cell-based; method in brief: as §2
[14] = target: T1, Xaa-Pro dipeptidase (Homo sapiens) (UniProt P12955); assay: Inhibition of recombinant human PEPD using Ala-Pro as substrate assessed as alanine release by measuring increase in fluorescense signal at 1 uM by fluorescence based analysis relative to control
T1 sequence (whole entry): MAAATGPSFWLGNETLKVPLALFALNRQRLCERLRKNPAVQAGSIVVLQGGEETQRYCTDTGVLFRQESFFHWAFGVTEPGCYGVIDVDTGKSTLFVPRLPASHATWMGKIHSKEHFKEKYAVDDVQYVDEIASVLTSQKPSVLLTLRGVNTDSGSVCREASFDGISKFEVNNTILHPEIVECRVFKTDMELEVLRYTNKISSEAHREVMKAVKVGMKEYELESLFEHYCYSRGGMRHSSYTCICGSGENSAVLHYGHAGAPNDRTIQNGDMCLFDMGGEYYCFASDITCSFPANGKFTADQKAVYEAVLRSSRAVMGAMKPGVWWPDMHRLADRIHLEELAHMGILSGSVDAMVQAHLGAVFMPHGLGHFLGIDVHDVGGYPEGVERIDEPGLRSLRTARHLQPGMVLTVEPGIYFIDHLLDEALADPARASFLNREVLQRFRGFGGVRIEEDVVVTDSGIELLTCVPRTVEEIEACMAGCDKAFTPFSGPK
Method in brief: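 Recombinant human PEPD at 50 nM was incubated with Ala-Pro at 40 μM final and compound. Released alanine was detected by coupled alanine transaminase/pyruvate oxidase conversion to H2O2 and resorufin fluorescence (Ex/Em 535/587 nm) at 25 °C.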

THP-1 [15] = assay: Induction of pyroptosis in PEPD knockout human THP-1 cells assessed as GSDMD clevage at 20 uM incubated for 24 hrs by immunoblot analysis; type: functional, cell-based; method in brief: as §1
THP-1 [16] = assay: Induction of pyroptosis in XPNPEP1 knockout human THP-1 cells assessed as GSDMD clevage at 20 uM incubated for 24 hrs by immunoblot analysis; type: functional, cell-based; method in brief: as §1

| inhibition [14] [%] | SMILES | IC50 (MV4-11 [1]) [nM] | Activity (MV4-11 [2]) | Activity (OCI-AML2 [3]) | Activity (OCI-AML2 [4]) | Activity (THP-1 [5]) | Activity (MV4-11 [6]) | Activity (OCI-AML2 [7]) | Activity (OCI-AML2 [8]) | Activity (THP-1 [9]) | Activity (T-cell) | Activity (THP-1 [10]) | Activity (THP-1 [11]) | Activity (HEK-293T) | Activity (THP-1 [12]) | Activity (THP-1 [13]) | Activity (THP-1 [15]) | Activity (THP-1 [16]) |
| --- | --- | --- | --- | --- | --- | --- | --- | --- | --- | --- | --- | --- | --- | --- | --- | --- | --- | --- |
| 60 | COC(=O)[C@H](CC(C)C)NC(=O)[C@@H]1CCCN1C(=O)[C@@H](O)[C@H](N)CC(C)C | 270 | inactive | inactive | inactive | Active | inactive | Active | inactive | Active | Active | Active | inactive | Active | inactive | inactive | Active | Active |
| 48 | COC(=O)[C@@H]1CCCN1C(=O)[C@@H](O)[C@H](N)CC(C)C | 2200 | inactive | inactive | inactive | Active | inactive | Active | inactive | Active | Active | Active | inactive | Active | inactive | inactive | Active | Active |

— ChEMBL document CHEMBL5380787, “Optimized M24B Aminopeptidase Inhibitors for CARD8 Inflammasome Activation” (J Med Chem, 2023)
